From ChEMBL document CHEMBL3421612, “Identification of an anti-inflammatory derivative with anti-cancer potential: The impact of each of its structural components on inflammatory responses in macrophages and bladder cancer cells” (2015) come the findings set out here.

The test system of assay [1] is MB49-I. Briefly: (§1) Antiinflammatory activity against mouse MB49-I cells assessed as inhibition of IFN-gamma/TNFalpha-NO production pretreated at 50 uM after 24 hrs by Griess reaction relative to vehicle treated control. The class given is functional. Summed up: (§2)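 Cells seeded at 25 × 10³ per well, pretreated 3 h with test agents, washed twice with 10% FBS RPMI-1640, then stimulated 24 h with IFNγ plus TNFα. NO was quantified as nitrite using the Griess reaction (sulfanilic acid diazotization coupled to N-(1-naphthyl)ethylenediamine), absorbance at 548 nm, compared with cytokine-only control cells.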

The subject of assay [2] is MB49-I. Put plainly: (§3) Antiinflammatory activity against mouse MB49-I cells assessed as inhibition of IFN-gamma/TNFalpha-NO production pretreated at 10 uM after 24 hrs by Griess reaction relative to vehicle treated control. The class given is functional. The method, boiled down: as §2
Assay [3] is described as follows: as §1. It is filed as functional. Summed up: as §2
Assay [4] can be described thus: Reduction in IFN-gamma-induced CD40 expression in human THP1 cells assessed as fold decrease pretreated at 10 uM after 48 hrs by flow cytometry relative to vehicle treated control. The class given is functional, cell-based. The following applies: THP-1. The method, boiled down: (§4)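 PMA-differentiated GFP-THP1 macrophages at 750 × 10⁴ cells/mL were pretreated 3 h with DMSO or compound, then left untreated or stimulated 48 h with 50 U/mL IFNγ. Surface CD40 and MHC-II were quantified by flow cytometry as fold change versus resting cells.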
(In general: A flow cytometer gives signals particle by particle.)

Assay [5] is described as follows: (§5) Antiproliferative activity against mouse MB49-I cells assessed as induction of IFN-gamma/TNFalpha-induced loss of cell viability at 25 uM after 24 hrs by MTT assay relative to control. It is filed as functional. Summed up: (§6)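 MB49-I cells plated at 5 × 10³ per well and cultured 24 h. Pretreated 3 h with DMSO or compound at 0–50 μM, then incubated 24 h with or without IFNγ plus TNFα. MTT added for 3 h, solubilized overnight in 10% SDS/10 mM HCl, and absorbance read at 580 nm.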
On the technique in general: Tetrazolium assays rely on reduction of a dye to a coloured formazan, in cell work by metabolically active cells.

A short description of assay [6]: (§7) Antiproliferative activity against mouse MB49-I cells assessed as induction of IFN-gamma/TNFalpha-induced loss of cell viability at 50 uM after 24 hrs by MTT assay relative to control. The class given is functional. Summed up:
as §6

Assay [7] concerns THP-1. Briefly: Reduction in IFN-gamma-induced STAT1 phosphorylation in human THP1 cells assessed as fold decrease at 10 uM after 30 mins by densitometric analysis relative to vehicle treated control. It is filed as functional. The conditions noted are these: THP-1, 0.5 h. The method, boiled down:
(§8)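 PMA-differentiated THP1 macrophages at 750 × 10³ cells/mL were pretreated 30 min with DMSO or compound at 10 or 50 μM, washed, then harvested immediately or after 30 min of 50 U/mL IFNγ (pSTAT1) or 25 ng/mL IL6 (pSTAT3). Lysates were run on reducing SDS-PAGE and immunoblotted for pSTAT1/pSTAT3, with blots reprobed for total STAT; phosphorylation was expressed as fold induction.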

Assay [8] is described as follows: Reduction in IFN-gamma-induced MHC2 expression in human THP1 cells assessed as fold decrease pretreated at 10 uM after 48 hrs by flow cytometry relative to vehicle treated control. The following applies: THP-1. The class given is functional, cell-based. Summed up:
as §4

Assay [9] can be described thus: as §3. The class given is functional. Summed up:
as §2

Assay [10] has as its system MB49-I. Briefly: Antiproliferative activity against mouse MB49-I cells assessed as induction of IFN-gamma/TNFalpha-induced loss of cell viability at 10 uM after 24 hrs by MTT assay relative to control. The class given is functional, cell-based. The method, boiled down: as §6
Assay [11] relates to THP-1. Briefly: Reduction in IFN-gamma-induced STAT1 phosphorylation in human THP1 cells assessed as fold decrease at 50 uM after 30 mins by densitometric analysis relative to vehicle treated control. The class given is functional. The conditions noted are these: THP-1, 0.5 h. The method, boiled down:
as §8

The test system of assay [12] is J774.A1. Put plainly: Reduction in IFN-gamma/TNFalpha-induced NO production in mouse J774A.1 cells pretreated at 50 uM measured for 24 hrs by Griess reaction relative to vehicle treated control. It is filed as functional. The method, boiled down:
as §2
(In general: Nitrite, measured by Griess reagent, commonly stands in for NO production.)

The nature of assay [13]: (§9) Antiproliferative activity against mouse MB49-I cells assessed as induction of IFN-gamma/TNFalpha-induced loss of cell viability at 37.5 uM after 24 hrs by MTT assay relative to control. It is filed as functional. Summed up: as §6
The test system of assay [14] is THP-1. Briefly: Reduction in IL6-induced STAT3 phosphorylation in human THP1 cells assessed as fold decrease at 50 uM after 30 mins by densitometric analysis relative to vehicle treated control. It is filed as functional. The conditions noted are these: THP-1, 0.5 h. Summed up: as §8
The test system of assay [15] is J774.A1. Put plainly: Reduction in IFN-gamma/TNFalpha-induced NO production in mouse J774A.1 cells pretreated at 10 uM measured for 24 hrs by Griess reaction relative to vehicle treated control. It is filed as functional. The method, boiled down:
as §2

For assay [16], the system named is THP-1. Put plainly: Reduction in IL6-induced STAT3 phosphorylation in human THP1 cells assessed as fold decrease at 10 uM after 30 mins by densitometric analysis relative to vehicle treated control. The class given is functional. The following applies: THP-1, 0.5 h. The method, boiled down: as §8
Assay [17] in a line: Reduction in IFN-gamma-induced CD40 expression in human THP1 cells assessed as fold decrease pretreated at 25 uM after 48 hrs by flow cytometry relative to vehicle treated control. The class given is functional, cell-based. The following applies: THP-1. Summed up:
as §4

The test system of assay [18] is MB49-I. The description is as §5. The class given is functional. Summed up: as §6
Assay [19] has as its system MB49-I. Described as §7. The class given is functional. The method, boiled down: as §6
The subject of assay [20] is MB49-I. The assay is described as §9. It is filed as functional. The method, boiled down: as §6
Assay [21] can be described thus: Reduction in IFN-gamma-induced MHC2 expression in human THP1 cells assessed as fold decrease pretreated at 25 uM after 48 hrs by flow cytometry relative to vehicle treated control. The following applies: THP-1. It is filed as functional, cell-based. Summed up: as §4

Each structure is given as a SMILES string. Activity calls are given as the source filed them. The rule behind the calls is not given here.

As for `Nc1ccc(C(=O)O)cc1`, the inhibition result in assay [1] and in [2] was “inactive” in each case.

With `CC(C)(C)OC(=O)NNC(=O)c1ccccc1`, the outcome in assay [1] and in assay [2] was inactive.

Consider `O=C(O)c1ccc(N2C(=O)C=CC2=O)cc1`, for which the inhibition result in [1] and in assay [2] was “inactive” in each case.

As to `O=C1C=CC(=O)O1`, the inhibition result in [1] and in assay [2] was “inactive” each time.

Turning to `O=C1C=CC(=O)N1c1ccccc1`, the inhibition result in assay [1] and in assay [2] was “inactive” each time.

As for `O=C(O)/C=C\C(=O)Nc1ccc(C(=O)O)cc1`, the inhibition result in [1] and in [2] was “inactive” in each case.

Take `CC(C)(C)OC(=O)NNC(=O)c1ccc(N2C(=O)C=CC2=O)cc1`: the inhibition at 50 µM in assay [3] is 81%; in assay [6], 50%; in assay [11] it was 71%; in assay [12] it was 91%; in [14], 85%. The inhibition in assay [4] came to 87%; in assay [8], 49%. The inhibition at 25 µM in assay [5] turned out to be 19%. Besides, the inhibition at 10 µM stood at 38% in assay [7], 40% in assay [9], 46% in assay [15] and 64% in [16]. Besides, the result in assay [10] was inactive. In [13], the inhibition at 37.5 µM worked out at 45%.

As for `O=C(O)/C=C\C(=O)Nc1ccccc1`, the inhibition entry in assay [1] and in assay [2] was “inactive” each time.

For `NNC(=O)c1ccc(N2C(=O)C=CC2=O)cc1`, the inhibition at 50 µM in assay [3] came to 72%; in assay [11], 66%; in assay [12], 69%; in assay [14], 38%. In addition, the inhibition in [17] was found to be 43%; in [21] it was 23%. For the same compound, the inhibition result in [18], in [19] and in assay [20] was “inactive” throughout. The inhibition at 10 µM in assay [7] is 16%; in assay [9], 21%; in assay [15], 24%; in assay [16], 15%. The outcome in assay [10] was inactive.

As a reminder, the inhibition is how much of the control response was suppressed.
